Consider one molecule from article PMC4339026 (Biopolymers, 2014).

Entries after “also recorded” stand apart in the source; their conditions may differ. A value given as a limit tells only on which side of the number the result lay.

Assay type in all cases: biochemical
The target in test [1] is T1, meprin β (Homo sapiens, UniProt Q16820).
T1 sequence (Q16820 62-614 limits assumed): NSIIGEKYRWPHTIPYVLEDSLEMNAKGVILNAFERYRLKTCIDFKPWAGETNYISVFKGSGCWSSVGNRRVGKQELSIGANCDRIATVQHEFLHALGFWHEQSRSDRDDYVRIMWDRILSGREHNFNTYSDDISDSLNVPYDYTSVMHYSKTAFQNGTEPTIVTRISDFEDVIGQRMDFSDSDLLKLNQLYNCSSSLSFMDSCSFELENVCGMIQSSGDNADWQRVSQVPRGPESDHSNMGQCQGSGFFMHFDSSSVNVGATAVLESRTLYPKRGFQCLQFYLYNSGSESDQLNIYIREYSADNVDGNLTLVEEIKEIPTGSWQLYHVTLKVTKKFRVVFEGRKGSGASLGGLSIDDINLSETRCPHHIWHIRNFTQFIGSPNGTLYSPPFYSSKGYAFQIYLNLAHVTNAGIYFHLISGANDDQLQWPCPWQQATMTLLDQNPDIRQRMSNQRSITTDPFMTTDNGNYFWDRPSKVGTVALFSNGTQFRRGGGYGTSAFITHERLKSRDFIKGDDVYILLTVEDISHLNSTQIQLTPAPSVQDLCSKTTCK
Briefly: Meprin β HTS FRET assay, dose response. The method, boiled down:
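Trypsin-activated meprin β (trypsin removed on immobilized ovomucoid) in 50 mM Hepes, 0.01% Brij-35, pH 7.5, added as 2x (0.15 nM) solution. Pin-transferred inhibitor was preincubated 30 min at RT. 2x (20 μM) (MCA)-EDEDED-(K-ε-DNP) was then added, run 1 h at RT, and read at ex 324/em 393 nm. A 3-fold dilution series was run in quadruplicate, and % inhibition was fitted with a 4-parameter equation. DMSO final was 0.1% or 1.0%.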

Test [2] addresses T2, MMP-2 (Homo sapiens, UniProt P08253).
T2 sequence (P08253 110-660): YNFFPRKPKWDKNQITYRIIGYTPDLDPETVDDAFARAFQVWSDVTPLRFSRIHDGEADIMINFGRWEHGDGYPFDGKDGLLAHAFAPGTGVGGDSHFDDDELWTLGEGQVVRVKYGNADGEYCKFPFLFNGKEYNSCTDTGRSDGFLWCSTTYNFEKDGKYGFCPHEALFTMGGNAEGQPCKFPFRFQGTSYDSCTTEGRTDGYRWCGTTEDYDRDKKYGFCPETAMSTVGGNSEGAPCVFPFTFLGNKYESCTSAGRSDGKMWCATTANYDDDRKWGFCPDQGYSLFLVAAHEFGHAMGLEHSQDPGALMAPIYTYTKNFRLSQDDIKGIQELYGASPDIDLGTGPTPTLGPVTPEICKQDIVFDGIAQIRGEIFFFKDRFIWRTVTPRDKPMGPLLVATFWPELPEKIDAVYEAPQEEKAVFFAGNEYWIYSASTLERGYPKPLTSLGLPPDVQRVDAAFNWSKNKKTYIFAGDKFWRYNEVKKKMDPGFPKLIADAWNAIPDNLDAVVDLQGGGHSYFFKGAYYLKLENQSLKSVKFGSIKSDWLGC
Nature of the test: Selectivity testing against zinc metalloproteases: MMP-2. Conditions: read-out: IC50 MMP-2; n = 3 Mean ± SD.

Test [3] concerns the target MMP-8 (Homo sapiens, UniProt P22894). Nature of the test: Selectivity testing against zinc metalloproteases: MMP-8. Conditions: read-out: IC50 MMP-8; n = 3 Mean ± SD.
For test [4], the target named is MMP-9 (Homo sapiens, UniProt P14780). Briefly: Selectivity testing against zinc metalloproteases: MMP-9. The settings on record: read-out: IC50 MMP-9; n = 3 Mean ± SD.
For test [5], the target named is MMP-13 (Homo sapiens, UniProt P45452). Briefly: Selectivity testing against zinc metalloproteases: MMP-13. Conditions: read-out: IC50 MMP-13; n = 3 Mean ± SD.
The target of test [6] is MMP-14 (Homo sapiens, UniProt P50281). Nature of the test: Selectivity testing against zinc metalloproteases: MMP-14. Conditions: read-out: IC50 MMP-14; n = 3 Mean ± SD.
The target of test [7] is T3, ADAM10 (Homo sapiens, UniProt O14672).
T3 sequence (O14672 214-748): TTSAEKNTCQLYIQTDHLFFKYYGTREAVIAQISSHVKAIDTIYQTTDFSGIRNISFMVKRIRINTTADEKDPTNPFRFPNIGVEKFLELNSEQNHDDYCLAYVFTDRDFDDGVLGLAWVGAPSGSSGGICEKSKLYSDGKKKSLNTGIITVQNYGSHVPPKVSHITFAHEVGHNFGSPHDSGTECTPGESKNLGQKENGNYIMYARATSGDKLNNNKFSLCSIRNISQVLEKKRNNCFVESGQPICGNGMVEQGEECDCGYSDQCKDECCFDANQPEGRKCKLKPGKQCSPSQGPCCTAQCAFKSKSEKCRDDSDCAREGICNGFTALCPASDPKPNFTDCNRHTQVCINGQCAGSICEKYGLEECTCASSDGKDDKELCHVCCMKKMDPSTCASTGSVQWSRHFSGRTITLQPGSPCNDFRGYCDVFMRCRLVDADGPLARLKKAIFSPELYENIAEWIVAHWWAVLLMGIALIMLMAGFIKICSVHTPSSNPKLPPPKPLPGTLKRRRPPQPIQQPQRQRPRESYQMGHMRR
Nature of the test: Selectivity testing against zinc metalloproteases: ADAM10. Conditions: read-out: IC50 ADAM10; n = 3 Mean ± SD.

For test [8], the target named is ADAM17 (Homo sapiens, UniProt P78536). Briefly: Selectivity testing against zinc metalloproteases: ADAM17. Conditions: read-out: IC50 ADAM17; n = 3 Mean ± SD.
Test [9] deals with T1, meprin β. Nature of the test: Meprin β inhibition kinetics / enzyme kinetics. The method, boiled down:
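Trypsin-activated meprin β at 1 nM was run with (MCA)-EDEDED-(K-ε-DNP) 0.5–25 μM plus varying inhibitor concentrations in 50 mM Hepes, 0.01% Brij-35, pH 7.5, at 25 °C. Fluorescence was read at ex 324/em 393 nm. Rates came from the linear portion of the progress curves. Ki and Ki′ came from nonlinear regression with a mixed-inhibition model. Mechanism came from the alpha parameter and was checked with Lineweaver-Burk plots.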

Test [10] deals with T1, meprin β. Nature of the test: Meprin β LOPAC pilot screen. Conditions: 18 μM.

Chain of MMP-9 (P14780 94-707, species assumed): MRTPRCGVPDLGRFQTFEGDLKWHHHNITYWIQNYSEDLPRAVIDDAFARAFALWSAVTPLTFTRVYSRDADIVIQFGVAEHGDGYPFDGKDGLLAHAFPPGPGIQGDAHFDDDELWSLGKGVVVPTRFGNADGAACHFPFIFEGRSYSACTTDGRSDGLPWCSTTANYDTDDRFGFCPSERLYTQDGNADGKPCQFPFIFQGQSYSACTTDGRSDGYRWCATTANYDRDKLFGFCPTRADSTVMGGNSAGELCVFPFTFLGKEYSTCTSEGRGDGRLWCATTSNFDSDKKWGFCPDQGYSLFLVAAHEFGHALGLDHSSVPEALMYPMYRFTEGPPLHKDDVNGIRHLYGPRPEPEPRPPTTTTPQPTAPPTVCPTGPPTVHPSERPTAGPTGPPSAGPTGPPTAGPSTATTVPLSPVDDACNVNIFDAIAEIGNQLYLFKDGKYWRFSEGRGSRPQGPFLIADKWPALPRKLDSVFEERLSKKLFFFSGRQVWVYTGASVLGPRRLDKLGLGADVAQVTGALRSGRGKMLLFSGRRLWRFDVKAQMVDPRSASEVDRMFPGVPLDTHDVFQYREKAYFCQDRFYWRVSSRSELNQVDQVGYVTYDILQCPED
Chain of ADAM17 (P78536 215-824, species assumed): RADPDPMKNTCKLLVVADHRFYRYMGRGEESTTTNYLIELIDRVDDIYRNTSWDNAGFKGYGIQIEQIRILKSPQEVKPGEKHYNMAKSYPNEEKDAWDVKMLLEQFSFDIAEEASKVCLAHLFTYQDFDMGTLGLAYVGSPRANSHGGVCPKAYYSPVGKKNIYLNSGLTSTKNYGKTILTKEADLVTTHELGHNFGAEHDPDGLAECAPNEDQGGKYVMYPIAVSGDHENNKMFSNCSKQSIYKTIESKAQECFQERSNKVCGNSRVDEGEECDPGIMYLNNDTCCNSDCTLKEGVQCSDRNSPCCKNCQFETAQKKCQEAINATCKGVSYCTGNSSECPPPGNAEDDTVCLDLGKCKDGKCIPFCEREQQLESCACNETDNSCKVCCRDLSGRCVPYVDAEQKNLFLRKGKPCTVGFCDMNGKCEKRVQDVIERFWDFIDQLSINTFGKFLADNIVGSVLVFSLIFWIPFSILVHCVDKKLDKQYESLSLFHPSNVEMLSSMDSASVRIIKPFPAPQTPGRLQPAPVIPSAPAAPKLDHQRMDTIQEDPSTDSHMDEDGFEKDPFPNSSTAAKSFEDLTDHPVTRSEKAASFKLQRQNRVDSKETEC
Chain of MMP-8 (P22894 101-467, species assumed): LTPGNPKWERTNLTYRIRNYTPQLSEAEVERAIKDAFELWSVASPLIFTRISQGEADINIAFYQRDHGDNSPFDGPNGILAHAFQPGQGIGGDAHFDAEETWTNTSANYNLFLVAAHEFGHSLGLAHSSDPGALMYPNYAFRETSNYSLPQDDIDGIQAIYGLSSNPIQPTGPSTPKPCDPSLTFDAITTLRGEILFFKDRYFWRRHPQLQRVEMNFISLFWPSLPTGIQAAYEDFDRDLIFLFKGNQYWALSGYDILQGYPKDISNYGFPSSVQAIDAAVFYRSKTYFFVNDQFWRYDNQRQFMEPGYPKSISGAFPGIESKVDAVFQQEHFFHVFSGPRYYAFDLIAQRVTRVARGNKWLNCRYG

As usually defined, the IC50 is the concentration that gives 50% inhibition. Usually Ki stands for a measure of affinity in units of concentration, obtained from inhibition or displacement. In the case of `O=C(Nc1cc(C(=O)Nc2ccc(S(=O)(=O)O)cc2S(=O)(=O)O)cc(C(=O)Nc2ccc(S(=O)(=O)O)cc2S(=O)(=O)O)c1)Nc1cc(C(=O)Nc2ccc(S(=O)(=O)O)cc2S(=O)(=O)O)cc(C(=O)Nc2ccc(S(=O)(=O)O)cc2S(=O)(=O)O)c1` [NF449, 4,4′,4″,4‴-[Carbonyl-bis[imino-5,1,3-benzenetriylbis-(carbonyl-imino)]]tetrakis(benzene-1,3-disulfonic acid)], the “meprin β dose response behaviour” value in test [1] (dose response experiment, data not shown) was “did not exhibit the same effect”. In [1] (ratio of IC50 values), the “potency differential meprin β versus meprin α” value is reported as > 1000 fold. Further, in test [1] (ratio of IC50 values), the “selectivity ratio meprin β versus MMP-8” value is recorded as “approximately 12 fold”. Moreover, the IC50 was determined as 0.07 ± 0.005 µM in test [1] (read-out: IC50 Meprin β, selectivity testing, n = 3 Mean ± SD); 6 ± 0.5 µM in [2]; 1 ± 0.1 µM in test [3]; 8.6 ± 0.7 µM in test [4]; 40 ± 3 µM in test [5]; 18 ± 1.5 µM in test [6]. Further, the IC50 in test [7] came out at 1.2 ± 0.1 µM; in test [8] it was 4.6 ± 0.3 µM. The “Ki lower than IC50, fold” value in [9] (meprin β Ki versus HTS IC50) came out at 3 fold. For the same molecule, in [9] (mixed-model inhibition, non-linear regression), the “α = Ki/Ki′” value amounted to 3.6 ± 4.3. In test [9] (non-linear regression and Lineweaver-Burke plots), the “mechanism of inhibition of meprin β” value was “mixed competitive/non-competitive inhibition modality; also recorded: competitive mechanism with elements of non-competitive inhibition”. Moreover, the Ki in test [9] (read-out: Ki meprin β, substrate (MCA)-EDEDED-(K-ε-DNP), mixed inhibition model) turned out to be 0.022 ± 0.0096 µM. Besides, the “% inhibition meprin β in pilot screen” value in test [10] is “negative inhibition values”. In addition, the “meprin β LOPAC pilot screen outcome” value in test [10] (hit cutoff 25% inhibition) is reported as “selective hits”.
